Assay results pooled from the literature.
Each line is one published result; the experiments were not run side by side.
Target: Serine/threonine-protein kinase PknB (pknB, Mycobacterium tuberculosis, UniProt P9WI81)

Compound	assay	conditions	remaining binding
CS(=O)(=O)N1CCCC(NC(=O)[C@H](CCC2CCCCC2)NC(=O)c2ccc(CNc3ncnc4c3nnn4-c3ccccc3)cc2)C1 (stereo partly drawn)	cell-free assay, competition with immobilised ligand	0.1 µM	90%
F[C@@H]1CCN(c2nccc(-c3cnn4ncccc34)n2)C1	binding	1 µM	100%
O=C(NCC1CCOCC1)c1n[nH]cc1NC(=O)c1c(F)cccc1F	binding, competition with immobilised ligand	1 µM	99%
CN(C)CC#Cc1ccc(OCCCc2sc(N3CCc4cccc(C(=O)Nc5nc6ccccc6s5)c4C3)nc2C(=O)O)c(F)c1	cell-free assay, competition with immobilised ligand	1 µM	100%
N[C@H]1CCN(c2nccc(-c3cnn4ncccc34)n2)C1	binding	1 µM	98%
FC(F)(F)Oc1cccc(-c2cnc3ccc(-c4ccncc4)nn23)c1	cell-free assay, competition with immobilised ligand	5 µM	31%
CCN1CCN(Cc2ccc(C(=O)Nc3ccc(C)c(Oc4ccc5c(c4)CC(=O)N5)c3)cc2C(F)(F)F)CC1	binding, competition with immobilised ligand	1 µM	100%
COc1cnc(Nc2cccc(S(N)(=O)=O)c2)nc1N1CCN(c2ccccc2)CC1	binding, competition with immobilised ligand	1 µM	99%
COc1ccc2c(c1)O[C@@H](c1ccc(OC)c(OC)c1)C[C@H]2NC(=O)C1(c2ccc3c(c2)OC(F)(F)O3)CC1	cell-free assay, competition with immobilised ligand	1 µM	85%
C=CC(=O)N1CCC(C(=O)NCC(=O)N2CCN(c3nc(-c4cnc(N)nc4C(F)F)nc(N4CCOCC4)n3)CC2)CC1	binding, competition with immobilised ligand	1 µM	67%
CN(CCCC(F)(F)F)c1nccc(-c2cnn3ncccc23)n1	binding	1 µM	89%
COc1cc(-c2cn(C3CCc4c(F)cccc4N(CC(F)(F)F)C3=O)nn2)ccc1-n1cnc(C)c1 (stereo not drawn)	cell-free assay, competition with immobilised ligand	1 µM	82%
C[C@@H]1CCN(c2nccc(-c3cnn4ncccc34)n2)C1	binding	1 µM	100%
Cc1c(NC(=O)c2cc(C(N)=O)nc3cc(F)ccc23)c(C(F)(F)F)nn1Cc1ccc(C#N)cc1	cell-free assay, competition with immobilised ligand	1 µM	78%
c1cncc(-c2cccc(Nc3nccc(NC4CCCCC4)n3)c2)c1	binding, competition with immobilised ligand	10 µM	89%
